MIC data for 15 molecules are collected here from ChEMBL document CHEMBL3616399, “Design, synthesis, and structure-activity relationship studies of novel thienopyrrolidone derivatives with strong antifungal activity against Aspergillus fumigates” (Eur J Med Chem, 2015).

What all share (type): functional
One experiment relates to Aspergillus fumigatus. Kind of experiment: Antifungal activity against Aspergillus fumigatus 7544 after 48 hrs by serial dilution method. The conditions noted are these: Aspergillus fumigatus, 7544, 48 h. In outline:
(§1)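 MIC by broth serial dilution per NCCLS/CLSI (M27-A3 yeasts, M38-A2 filamentous) in 96-well plates; ATCC strains plus clinical isolates; C. parapsilosis 22019 run as quality-control strain in every assay. Compounds dissolved in DMSO, serially diluted in growth medium; incubation 35 °C; MIC read at 24 h (Candida), 48 h (A. fumigatus), 72 h (C. neoformans).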

For a further experiment, the system named is Cryptococcus neoformans. Put plainly: Antifungal activity against Cryptococcus neoformans 32609 after 72 hrs by serial dilution method. The following applies: Cryptococcus neoformans, 32609, 72 h. In outline: as §1
In another experiment the test system is Nakaseomyces glabratus. Put plainly: Antifungal activity against Candida glabrata 537 after 24 hrs by serial dilution method. The following applies: Nakaseomyces glabratus, 537, 24 h. In outline:
as §1

Experiment [1] has as its system Candida albicans. Kind of experiment: Antifungal activity against Candida albicans SC5314 after 24 hrs by serial dilution method. The following applies: SC5314, 24 h. In outline: as §1
For a further experiment, the system named is Candida parapsilosis. Kind of experiment: Antifungal activity against Candida parapsilosis 22019 after 24 hrs by serial dilution method. The following applies: Lodderomyces parapsilosis, 22019, 24 h. In outline:
as §1

The test system of experiment [2] is Candida albicans. Put plainly: Antifungal activity against Candida albicans Y0109 after 24 hrs by serial dilution method. The following applies: Y0109, 24 h. In outline: as §1

Values after ≈ are worked out from the molar mass of the structure shown.

In general, MIC refers to the lowest concentration that inhibits growth of the organism. Lower therefore signals inhibition by little substance. For the molecule `C[C@@H](N1Cc2sc(-c3ccccc3)cc2C1=O)[C@](O)(Cn1cncn1)c1ccc(F)cc1F`, the MIC with Aspergillus fumigatus is 32 µg/mL (≈ 68.6 µM); against Cryptococcus neoformans, 0.0625 µg/mL (≈ 0.134 µM); in the experiment on Nakaseomyces glabratus, 0.0625 µg/mL (≈ 0.134 µM); in the experiment on Candida albicans [1], 0.0156 µg/mL (≈ 0.0334 µM); against Candida parapsilosis it was 0.0312 µg/mL (≈ 0.067 µM); in the experiment on Candida albicans [2], 0.0312 µg/mL (≈ 0.067 µM).

For the molecule `C[C@@H](N1Cc2cc(-c3cncc(C#N)c3)sc2C1=O)[C@](O)(Cn1cncn1)c1ccc(F)cc1F`, the minimum inhibitory concentration (MIC) against Aspergillus fumigatus turned out to be 4 µg/mL (≈ 8.12 µM); against Cryptococcus neoformans, 0.0312 µg/mL (≈ 0.0635 µM); with Nakaseomyces glabratus, 0.125 µg/mL (≈ 0.254 µM); in the experiment with Candida albicans [1], 0.0156 µg/mL (≈ 0.0317 µM); in the experiment on Candida parapsilosis, 0.0156 µg/mL (≈ 0.0317 µM); with Candida albicans [2], 0.0312 µg/mL (≈ 0.0635 µM).

On to `C[C@@H](N1Cc2sc(-c3cncc(F)c3)cc2C1=O)[C@](O)(Cn1cncn1)c1ccc(F)cc1F`, for which the MIC in the experiment on Aspergillus fumigatus was over 64 µg/mL; with Cryptococcus neoformans, 0.0078 µg/mL (≈ 0.0161 µM); with Nakaseomyces glabratus, 0.0625 µg/mL (≈ 0.129 µM); against Candida albicans [1], 0.0078 µg/mL (≈ 0.0161 µM); against Candida parapsilosis, 0.0156 µg/mL (≈ 0.0321 µM); in the experiment with Candida albicans [2] it was 0.0156 µg/mL (≈ 0.0321 µM).

For the molecule `C[C@@H](N1CCn2nc(-c3ccc(C#N)nc3)nc2C1)[C@](O)(Cn1cncn1)c1ccc(F)cc1F`, the minimal inhibitory concentration (MIC) was found to be 2 µg/mL (≈ 4.19 µM) against Aspergillus fumigatus; 0.0625 µg/mL (≈ 0.131 µM) against Cryptococcus neoformans; 0.0156 µg/mL (≈ 0.0327 µM) in the experiment on Nakaseomyces glabratus; 0.0156 µg/mL (≈ 0.0327 µM) against Candida albicans [1]; 0.0156 µg/mL (≈ 0.0327 µM) against Candida parapsilosis; 0.0156 µg/mL (≈ 0.0327 µM) against Candida albicans [2].

Take `C[C@@H](N1Cc2cc(-c3cncnc3)sc2C1=O)[C@](O)(Cn1cncn1)c1ccc(F)cc1F`: the MIC in the experiment on Aspergillus fumigatus was 4 µg/mL (≈ 8.54 µM); with Cryptococcus neoformans it was 0.0312 µg/mL (≈ 0.0667 µM); in the experiment on Nakaseomyces glabratus, 0.125 µg/mL (≈ 0.267 µM); against Candida albicans [1], 0.0312 µg/mL (≈ 0.0667 µM); against Candida parapsilosis, 0.0625 µg/mL (≈ 0.133 µM); in the experiment with Candida albicans [2] it was 0.0156 µg/mL (≈ 0.0333 µM).

Regarding `C[C@@H](N1Cc2cc(-c3cccc(Cl)c3)sc2C1=O)[C@](O)(Cn1cncn1)c1ccc(F)cc1F`, the minimum inhibitory concentration (MIC) against Aspergillus fumigatus stood at 8 µg/mL (≈ 16 µM); against Cryptococcus neoformans, 0.125 µg/mL (≈ 0.25 µM); in the experiment with Nakaseomyces glabratus, 0.125 µg/mL (≈ 0.25 µM); in the experiment with Candida albicans [1], 0.0156 µg/mL (≈ 0.0311 µM); with Candida parapsilosis, 0.0625 µg/mL (≈ 0.125 µM); in the experiment on Candida albicans [2] it was 0.0625 µg/mL (≈ 0.125 µM).

Take `C[C@@H](N1Cc2sc(-c3ccc(C#N)nc3)cc2C1=O)[C@](O)(Cn1cncn1)c1ccc(F)cc1F`: the minimal inhibitory concentration (MIC) in the experiment on Aspergillus fumigatus was found to be 32 µg/mL (≈ 65 µM); against Cryptococcus neoformans, 0.0156 µg/mL (≈ 0.0317 µM); in the experiment with Nakaseomyces glabratus it was 0.0625 µg/mL (≈ 0.127 µM); against Candida albicans [1], 0.0156 µg/mL (≈ 0.0317 µM); against Candida parapsilosis it was 0.0156 µg/mL (≈ 0.0317 µM); against Candida albicans [2] it was 0.0156 µg/mL (≈ 0.0317 µM).

Turning to `C[C@@H](N1Cc2cc(-c3cccc(F)c3)sc2C1=O)[C@](O)(Cn1cncn1)c1ccc(F)cc1F`, the MIC in the experiment on Aspergillus fumigatus stood at 4 µg/mL (≈ 8.26 µM); against Cryptococcus neoformans, 0.0625 µg/mL (≈ 0.129 µM); with Nakaseomyces glabratus it was 0.125 µg/mL (≈ 0.258 µM); in the experiment on Candida albicans [1], 0.0156 µg/mL (≈ 0.0322 µM); in the experiment on Candida parapsilosis it was 0.125 µg/mL (≈ 0.258 µM); in the experiment on Candida albicans [2], 0.0625 µg/mL (≈ 0.129 µM).

For the molecule `COc1ncc(-c2cc3c(s2)CN([C@H](C)[C@](O)(Cn2cncn2)c2ccc(F)cc2F)C3=O)cn1`, the MIC with Aspergillus fumigatus came to 16 µg/mL (≈ 32.1 µM); against Cryptococcus neoformans, 0.0156 µg/mL (≈ 0.0313 µM); with Nakaseomyces glabratus, 0.0156 µg/mL (≈ 0.0313 µM); against Candida albicans [1], 0.0156 µg/mL (≈ 0.0313 µM); against Candida parapsilosis, 0.0156 µg/mL (≈ 0.0313 µM); with Candida albicans [2] it was 0.0156 µg/mL (≈ 0.0313 µM).

With `C[C@@H](N1Cc2cc(-c3cccnc3)sc2C1=O)[C@](O)(Cn1cncn1)c1ccc(F)cc1F`, the MIC against Aspergillus fumigatus is 4 µg/mL (≈ 8.56 µM); against Cryptococcus neoformans it was 0.0312 µg/mL (≈ 0.0668 µM); with Nakaseomyces glabratus, 0.125 µg/mL (≈ 0.267 µM); in the experiment with Candida albicans [1], 0.0156 µg/mL (≈ 0.0334 µM); against Candida parapsilosis, 0.0312 µg/mL (≈ 0.0668 µM); against Candida albicans [2] it was 0.0156 µg/mL (≈ 0.0334 µM).

With `COc1cccc(-c2cc3c(s2)C(=O)N([C@H](C)[C@](O)(Cn2cncn2)c2ccc(F)cc2F)C3)c1`, the minimal inhibitory concentration (MIC) amounted to 8 µg/mL (≈ 16.1 µM) against Aspergillus fumigatus; 0.25 µg/mL (≈ 0.503 µM) in the experiment on Cryptococcus neoformans; 0.125 µg/mL (≈ 0.252 µM) against Nakaseomyces glabratus; 0.0625 µg/mL (≈ 0.126 µM) with Candida albicans [1]; 0.125 µg/mL (≈ 0.252 µM) against Candida parapsilosis; 0.0625 µg/mL (≈ 0.126 µM) against Candida albicans [2].

Take `C[C@@H](N1Cc2cc(-c3ccc(C#N)nc3)sc2C1=O)[C@](O)(Cn1cncn1)c1ccc(F)cc1F`: the MIC in the experiment on Aspergillus fumigatus worked out at 8 µg/mL (≈ 16.2 µM); in the experiment with Cryptococcus neoformans it was 0.125 µg/mL (≈ 0.254 µM); with Nakaseomyces glabratus, 0.5 µg/mL (≈ 1.02 µM); with Candida albicans [1], 0.125 µg/mL (≈ 0.254 µM); in the experiment with Candida parapsilosis, 0.125 µg/mL (≈ 0.254 µM); in the experiment on Candida albicans [2], 0.0312 µg/mL (≈ 0.0635 µM).

`Cc1cccc(-c2cc3c(s2)C(=O)N([C@H](C)[C@](O)(Cn2cncn2)c2ccc(F)cc2F)C3)c1`: the MIC against Aspergillus fumigatus was 4 µg/mL (≈ 8.32 µM); in the experiment on Cryptococcus neoformans it was 0.125 µg/mL (≈ 0.26 µM); against Nakaseomyces glabratus, 0.0625 µg/mL (≈ 0.13 µM); with Candida albicans [1], 0.0625 µg/mL (≈ 0.13 µM); against Candida parapsilosis, 0.125 µg/mL (≈ 0.26 µM); in the experiment on Candida albicans [2], 0.0625 µg/mL (≈ 0.13 µM).

Take `C[C@@H](N1Cc2sc(-c3ccncc3)cc2C1=O)[C@](O)(Cn1cncn1)c1ccc(F)cc1F`: the MIC in the experiment on Aspergillus fumigatus was over 64 µg/mL; in the experiment with Cryptococcus neoformans, 0.0156 µg/mL (≈ 0.0334 µM); against Nakaseomyces glabratus, 0.0625 µg/mL (≈ 0.134 µM); in the experiment with Candida albicans [1], 0.0156 µg/mL (≈ 0.0334 µM); against Candida parapsilosis it was 0.0312 µg/mL (≈ 0.0668 µM); in the experiment with Candida albicans [2], 0.0156 µg/mL (≈ 0.0334 µM).

`C[C@@H](N1Cc2sc(Br)cc2C1=O)[C@](O)(Cn1cncn1)c1ccc(F)cc1F`: the MIC against Aspergillus fumigatus worked out at 32 µg/mL (≈ 68.2 µM); against Cryptococcus neoformans, 0.125 µg/mL (≈ 0.266 µM); against Nakaseomyces glabratus, 0.125 µg/mL (≈ 0.266 µM); against Candida albicans [1] it was 0.0312 µg/mL (≈ 0.0666 µM); against Candida parapsilosis it was 0.0625 µg/mL (≈ 0.133 µM); in the experiment with Candida albicans [2], 0.0625 µg/mL (≈ 0.133 µM).
